MT1-MMP txn act = activates MT1-MMP transcription | HT1080 MT1-MMP promoter luciferase reporter, luminescence, overnight; active compounds read high | activation factor at 10 µM | hit rate 0.16% among 86,000;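 active = activation factor of at least 2 for MT1-MMP transcription at 10 µM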
SF1 activator = activates the human nuclear receptor SF-1 | AID 522 | hit rate 1.9% among 65,000 | CHO-K1 Gal4-SF-1 LBD luciferase reporter; % increase over DMSO SF-1-specific signal | activation, % at 10 µM | Q13285;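 active = activation above the mean activation of all tested compounds plus 3 SD, cut at about 50% in these data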
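Compound – one dose, 10 µM compound, 1% DMSO · Test system – transient Gal4-SF-1 LBD reporter, CHO-K1 · Input – 4,000 cells in each well · Read-out basis – percent activation relative to DMSO median and mock-transfected background · Replicates – single measurement per compound · Technique – steady-glow luciferase luminescence, read after 15 min reagent incubation · Timing – 20 h compound treatment, 37 °C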
HEK293 NFkB inh = lowers PMA/ionomycin-induced NF-kB signal in HEK293 cells. HEK-293 NF-kB luciferase reporter, luminescence. inhibition, % at 3 µM. hit rate 0.21% among 62,000;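 active = inhibition above the mean of all tested compounds plus 3 SD, cut at about 40% in these data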
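System: NF-kB luciferase reporter HEK-293 cells | Replication: Single test | Control set: DMSO vs reference inhibitor | Evaluation: % inhibition | Schedule: 1 h pretreatment, 16 h stimulation, 37 °C | Probe or stimulus: PMA with ionomycin | Compound dosing: One dose, 3 µM | Detection: Luciferase luminescence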
Jurkat viability = cytotoxic compounds reducing Jurkat cell viability | AID 463 | Jurkat E6.1 viability, ATP luminescence, 48 h | inhibition, % at 4 µM | hit rate 1.2% among 56,000;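 active = inhibition above the mean inhibition of all tested compounds plus 3 SD, cut at about 28% in these data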
RORA act = activators of human nuclear receptor RORA. CHO-K1 Gal4-RORA LBD luciferase reporter, luminescence; percent increase over mock-subtracted basal signal. activation, % at 10 µM. hit rate 1.5% among 65,000. AID 560;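 active = activation above the mean of all tested compounds plus 3 SD, cut at about 49% in these data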
Target sequence (P35398 whole entry, looked up, the tested form may be a part): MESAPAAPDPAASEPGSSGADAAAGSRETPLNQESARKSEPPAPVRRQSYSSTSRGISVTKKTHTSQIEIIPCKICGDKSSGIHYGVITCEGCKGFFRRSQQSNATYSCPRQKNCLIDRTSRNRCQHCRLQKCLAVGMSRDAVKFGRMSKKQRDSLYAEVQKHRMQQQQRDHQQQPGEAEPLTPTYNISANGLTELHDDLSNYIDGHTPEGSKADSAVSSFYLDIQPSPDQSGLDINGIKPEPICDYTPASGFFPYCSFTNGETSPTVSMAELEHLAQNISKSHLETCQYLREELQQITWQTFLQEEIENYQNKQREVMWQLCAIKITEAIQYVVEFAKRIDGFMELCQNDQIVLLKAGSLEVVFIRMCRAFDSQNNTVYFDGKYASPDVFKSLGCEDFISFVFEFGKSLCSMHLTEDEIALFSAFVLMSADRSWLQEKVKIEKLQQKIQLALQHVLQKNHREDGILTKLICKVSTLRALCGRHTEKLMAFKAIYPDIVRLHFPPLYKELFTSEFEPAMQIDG
Of the large screens only hits and unclear results are named; the others gave an inactive call. Rows were chosen to be rich in hits. Some 2.8% of all compounds tested hit in one or more screens of this group.

Fc1ccccc1CSc1nnc(-c2ccccc2)o1	SF1 activator 57.8
Cc1ccc(-c2nc3cc(C)ccc3o2)cc1	none (no result: MT1-MMP txn act)
NC(=O)CSc1nnc(Cn2c(=O)sc3ccccc32)n1CCc1ccccc1	none
O=C(Nc1ccc(O)cc1)c1cc2n(n1)C(C(F)(F)F)CC(c1ccco1)N2 (centres undefined)	none
COc1ccc2cc(C(=O)NCc3ccco3)c(=Nc3ccc(C(=O)O)cc3)oc2c1	HEK293 NFkB inh 47.5
CCN(CC)S(=O)(=O)c1cccc(C(=O)Nc2ccc(Cl)cn2)c1	none
OC(COc1ccc(Cl)cc1)CN1CCCCC1 (centres undefined)	none
COc1ccc(-c2coc3cc(O)cc(O)c3c2=O)cc1	SF1 activator 97 (no result: HEK293 NFkB inh, Jurkat viability)
CCCn1c(C(C)NC(=O)c2ccccc2)nc2ccccc21 (centres undefined)	none (no result: Jurkat viability)
O=C(Nc1ccccc1C(=O)O)c1ccc2ccccc2n1	SF1 activator 80
COc1ccc(C(=O)CSc2nc3cccnc3n2C)cc1	none (no result: SF1 activator, HEK293 NFkB inh, Jurkat viability, RORA act)
COC(=O)N/N=C/c1ccc([N+](=O)[O-])o1	none (no result: SF1 activator, HEK293 NFkB inh, Jurkat viability, RORA act)
CC(=O)C(C)Oc1ccc2c3c(c(=O)oc2c1C)CCCC3 (centres undefined)	RORA act 59.5
CC(=O)c1cc(-c2nc3ccccc3n2C)n(C)c1	none
O=C(NCc1ccc2c(c1)OCO2)c1c[nH]c2ccc(S(=O)(=O)N3CCOCC3)cc2c1=O	none
CCOc1ccccc1C1C(C(N)=O)=C(C)Nc2nc(CCCO)nn21 (centres undefined)	none (no result: MT1-MMP txn act)
CCOC(=O)c1cccc(Nc2nc(C)cc(C)n2)c1	none
c1ccc(OCCn2cnc3ccccc32)cc1	none
CN(CC1CCCO1)S(=O)(=O)c1ccc(C(=O)Nc2nc(-c3ccccn3)cs2)cc1 (centres undefined)	Jurkat viability 52.5 (no result: MT1-MMP txn act)
CCOC(=O)c1sc(NC(=O)c2ccc(Br)o2)cc1C	SF1 activator 68.9, RORA act 69.2 (no result: Jurkat viability)
COc1ccc(C(CC(=O)NC(C)(C)C)n2cccc2)cc1 (centres undefined)	none
O=C(CN1C(=O)c2ccccc2S1(=O)=O)N1CCN(c2ccccc2)CC1	none
COCCn1nnnc1C(c1cc2cc(C)ccc2[nH]c1=O)N1CCc2ccccc21 (centres undefined)	none (no result: SF1 activator, HEK293 NFkB inh, Jurkat viability, RORA act)
COCCn1c(SCc2nc3ccccc3s2)nc2ccccc21	SF1 activator 50
O=C(Cc1ccccc1F)Nc1nc(-c2cccs2)cs1	none
Cc1cc(C(=O)CSc2nc3ccccc3o2)c(C)n1C1CC1	SF1 activator 61.0, RORA act 81.6
Cc1cccc(C)c1-n1nnnc1SCSc1nnnn1-c1c(C)cccc1C	HEK293 NFkB inh 45
O=C1Nc2ccccc2C(O)(C(=O)NCc2ccco2)N1c1ccccc1 (centres undefined)	none (no result: Jurkat viability)
COc1cc(C(=O)OCC(=O)c2cc(C)n(C)c2C)cc(OC)c1OC	SF1 activator 51.7, Jurkat viability 42.0
Cc1ccccc1-c1nnc(SCc2ccccc2)o1	none
Cc1ccccc1C(=O)Nc1ccc(Br)c(C)n1	RORA act 55.9
Cc1nc2sccn2c1-c1csc(NCc2ccccc2)n1	Jurkat viability 67
COc1cccc(CNC(=O)CCn2c(=O)oc3ccccc32)c1	none
Cc1cc(C)n2nc(SCC(=O)c3ccccc3)nc2n1	none
CC(=O)/C=C(\C)Nc1ccc(-c2cnc(-c3ccccc3)o2)cc1	SF1 activator 57, RORA act 88
O=C(c1ccccc1)c1ccc(N2CCOCC2)c(F)c1	RORA act 74.2
Cn1c(=O)c2c(nc(SCCN3CCCCC3)n2C)n(C)c1=O	none (no result: SF1 activator, HEK293 NFkB inh, Jurkat viability, RORA act)
CN1CCN(c2ncnc3c2cnn3-c2ccc(Cl)cc2)CC1	none (no result: MT1-MMP txn act)
CCOC(CNC(=O)c1ccc2nc(N3CCC(C)CC3)sc2c1)OCC	none (no result: SF1 activator, HEK293 NFkB inh, Jurkat viability, RORA act)
COc1ccc(C(=O)Nc2cccc(OC)c2)cc1	SF1 activator 81.2
COc1ccc(C(CC(=O)Nc2nccs2)n2cccc2)cc1 (centres undefined)	SF1 activator 55
Cn1c(=O)n(CCN2CCOCC2)c(=O)c2c1nc1n2CCN1c1ccc(Oc2ccccc2)cc1	none
Cc1nc(N2CCN(c3ccccc3)CC2)[nH]c(=O)c1Cc1ccccc1	none
O=C(O)c1cccc(COc2ccccc2Cl)c1	HEK293 NFkB inh 92 (no result: Jurkat viability)
Cc1ccc(-n2ncc3c(N4CCCC4)ncnc32)c(C)c1	SF1 activator 66.0 (no result: HEK293 NFkB inh, Jurkat viability)
COc1ccccc1NC(=O)Cc1nn(C)c(=O)c2ccccc12	Jurkat viability 58
O=C(CSc1nc2ccccc2c(=O)n1CC1CCCO1)N1CCN(c2ccccc2)CC1 (centres undefined)	none
CC1CCCN(c2ncnc3c2cnn3-c2ccc(Cl)cc2)C1 (centres undefined)	HEK293 NFkB inh 71.0 (no result: MT1-MMP txn act)
Clc1ccc(-c2cn3cccnc3n2)cc1	none (no result: SF1 activator, HEK293 NFkB inh, Jurkat viability, RORA act)
O=c1c2[nH]c3ccc(F)cc3c2ncn1CCCn1ccnc1	Jurkat viability 33
Cc1cc(C)n2nc(SCC(=O)c3cc(C)n(-c4cc(C)on4)c3C)nc2n1	Jurkat viability 33
NC(=O)C1(c2ccccc2)CCOCC1	none
CC1(C)CC2CC(C)(CN2C(=O)C23CCC(C)(C(=O)O2)C3(C)C)C1 (centres undefined)	none
Nc1c(C(=O)Nc2ccc(Cl)cc2)oc2ccccc12	SF1 activator 106, RORA act 74
c1ccc(-c2cc(N3CCCCCC3)n[nH]2)cc1	RORA act 69.9
c1ccc(-c2cnnc(N3CCCCC3)n2)cc1	RORA act 58.0 (no result: Jurkat viability)
CCn1c(SCC(=O)Nc2ccc(S(N)(=O)=O)cc2)nnc1-c1cccc(OC)c1	none
Cc1cc2nnc(SCC(=O)NCc3ccco3)n2c2ccccc12	Jurkat viability 83.8 (no result: MT1-MMP txn act)
COC(=O)c1ccc(NC(=O)CSc2nc(C)cc(=O)[nH]2)cc1	none (no result: SF1 activator, HEK293 NFkB inh, Jurkat viability, RORA act)
CN1CCN(C(=O)c2cccc(COc3cc(Cl)ccc3Cl)c2)CC1	SF1 activator 69
Cn1c(=O)n(CCc2ccccc2)c(=O)c2c1nc1n2CCCN1CCc1ccccc1	none
Cc1cc(C(=O)Nc2ccccn2)cs1	SF1 activator 62, RORA act 56
CCOC(=O)c1sc(Nc2nc3c(OC)cccc3s2)nc1C	SF1 activator 64
Cc1c(C(=O)Nc2cnccn2)oc2ccccc12	SF1 activator 56
Cc1c(-c2nc(N)nc(Nc3ccc(F)cc3)n2)oc2ccccc12	SF1 activator 77.9, RORA act 73.8
COc1ccc(C)cc1-n1nnnc1SCc1nc2ccccc2s1	SF1 activator 110, RORA act 50
COc1cccc(C(=O)NC2CCN(C(=O)N3CCCCC3)CC2)c1	none
Cc1oc(-c2ccc(Cl)cc2)nc1CN1CCCC(C(=O)N2CCN(C(=O)c3ccco3)CC2)C1 (centres undefined)	Jurkat viability 62
CC1(C)CC(=O)C=C(NC2CCS(=O)(=O)C2)C1 (centres undefined)	none (no result: Jurkat viability)
COc1ccc(-c2coc3cc(OC)cc(O)c3c2=O)cc1	none (no result: SF1 activator, HEK293 NFkB inh, Jurkat viability, RORA act)
Cc1cc(-n2c(C)cc(C(=O)CSc3nnc4sc5ccccc5n34)c2C)no1	none
COc1cccc2sc(Nc3nc(-c4ccccn4)cs3)nc12	Jurkat viability 92
O=C(Nc1nc(-c2ccccn2)cs1)C1CC1	none

Assay outcomes from PubChem BioAssay.
